Measurements published in ChEMBL document CHEMBL1138110, “Microwave-assisted synthesis of N-alkylated benzotriazole derivatives: antimicrobial studies” (2006).
Where a name gives a salt, the structure may show the parent alone.

Legend:
[1] = system: Xanthomonas campestris; test: Antibacterial activity against Xanthomonas campestris pvs by disk diffusion method at 10 ug/disk; type: functional; details: read-out: IZ
[2] = system: Xanthomonas oryzae; test: Antibacterial activity against Xanthomonas oryzae by disk diffusion method at 10 ug/disk; type: functional; details: read-out: IZ
[3] = system: Aspergillus flavus; test: Antifungal activity against Aspergillus flavus by disk diffusion method at 25 ug/disk; type: functional; details: read-out: IZ
Outline: (§1)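 Fungi kept on potato dextrose agar at 28 °C; conidia scraped from 5–15 day PDA cultures into distilled water, filtered through sterile cotton, resuspended, adjusted by hemocytometer to about 10^6 CFU/mL. Paper disks bore 25 µg compound, 10 µg nystatin reference, or DMSO alone. Plates at 4 °C ≥2 h, then 28 °C; zone diameter (mm) read at 48 h; mean of three determinations.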

[4] = system: Fusarium oxysporum; test: Antifungal activity against Fusarium oxysporum by disk diffusion method at 25 ug/disk; type: functional; details: read-out: IZ; outline: as §1
[5] = system: Trichoderma; test: Antifungal activity against Trichoderma species by disk diffusion method at 25 ug/disk; type: functional; details: read-out: IZ; outline: as §1
[6] = system: Fusarium verticillioides; test: Antifungal activity against Fusarium moniliforme by disk diffusion method at 25 ug/disk; type: functional; details: read-out: IZ; outline: as §1
[7] = system: Bacillus subtilis; test: Antibacterial activity against Bacillus subtilis by disk diffusion method at 25 ug/disk; type: functional; details: read-out: IZ
Outline: (§2)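 Bacteria kept on LB agar, grown in LB broth, spun 10,000 rpm 5 min, pellet taken up in double-distilled water, density set by hemocytometer to about 10^4 CFU/mL for plate inoculation. Paper disks carried 25 µg test compound or 10 µg streptomycin/tetracycline reference; DMSO-only disks as negative control. Plates held at 4 °C ≥2 h, then 28 °C; inhibition zone diameter (mm) read at 24 h; mean of three determinations.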

[8] = system: Escherichia coli; test: Antibacterial activity against Escherichia coli by disk diffusion method at 25 ug/disk; type: functional; details: read-out: IZ; outline: as §2
[9] = system: Pseudomonas fluorescens; test: Antibacterial activity against Pseudomonas fluorescens by disk diffusion method at 25 ug/disk; type: functional; details: read-out: IZ; outline: as §2
[10] = system: Xanthomonas campestris; test: Antibacterial activity against Xanthomonas campestris pvs by disk diffusion method at 25 ug/disk; type: functional; details: read-out: IZ; outline: as §2
[11] = system: Xanthomonas oryzae; test: Antibacterial activity against Xanthomonas oryzae by disk diffusion method at 25 ug/disk; type: functional; details: read-out: IZ
[12] = system: Aspergillus niger; test: Antifungal activity against Aspergillus niger by disk diffusion method at 25 ug/disk; type: functional; details: read-out: IZ; outline: as §1
[13] = system: Bacillus subtilis; test: Antibacterial activity against Bacillus subtilis by disk diffusion method at 10 ug/disk; type: functional; details: read-out: IZ
[14] = system: Escherichia coli; test: Antibacterial activity against Escherichia coli by disk diffusion method at 10 ug/disk; type: functional; details: read-out: IZ; outline: as §2
[15] = system: Pseudomonas fluorescens; test: Antibacterial activity against Pseudomonas fluorescens by disk diffusion method at 10 ug/disk; type: functional; details: read-out: IZ
[16] = system: Aspergillus flavus; test: Antifungal activity against Aspergillus flavus by disk diffusion method at 10 ug/disk; type: functional, organism-based
Outline: (§3)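 Fungi kept on potato dextrose agar at 28 °C. Conidia scraped from 5–15 day PDA cultures into water, cotton-filtered, and adjusted by hemocytometer to ~10^6 CFU/mL. Disks carried 10 µg; DMSO-only disks as negative control. Plates held at 4 °C ≥2 h, then 28 °C; inhibition zone diameter (mm) read after 48 h. Mean of three determinations.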

[17] = system: Fusarium oxysporum; test: Antifungal activity against Fusarium oxysporum by disk diffusion method at 10 ug/disk; type: functional, organism-based; outline: as §3
[18] = system: Trichoderma; test: Antifungal activity against Trichoderma species by disk diffusion method at 10 ug/disk; type: functional, organism-based; outline: as §3
[19] = system: Fusarium verticillioides; test: Antifungal activity against Fusarium moniliforme by disk diffusion method at 10 ug/disk; type: functional, organism-based; outline: as §3
[20] = system: Aspergillus niger; test: Antifungal activity against Aspergillus niger by disk diffusion method at 10 ug/disk; type: functional, organism-based; outline: as §3

CN(C)[C@@H]1C(O)=C(C(N)=O)C(=O)[C@@]2(O)C(O)=C3C(=O)c4c(O)cccc4[C@@](C)(O)[C@H]3C[C@@H]12 [TETRACYCLINE]
zone of inhibition at 10 µg/disc [1]: 12 mm | zone of inhibition at 10 µg/disc [2]: 11 mm

CCCn1nnc2ccccc21
zone of inhibition at 25 µg/disc [3]: 4 mm | zone of inhibition at 25 µg/disc [4]: 6 mm | zone of inhibition at 25 µg/disc [5]: 1 mm | zone of inhibition at 25 µg/disc [6]: 4 mm | zone of inhibition at 25 µg/disc [7]: 6 mm | zone of inhibition at 25 µg/disc [8]: 4 mm | zone of inhibition at 25 µg/disc [9]: 1 mm | zone of inhibition at 25 µg/disc [10]: 3 mm | zone of inhibition at 25 µg/disc [11]: 2 mm | zone of inhibition at 25 µg/disc [12]: 5 mm

COc1cc(Br)c(Cn2nnc3ccccc32)cc1OC
zone of inhibition at 25 µg/disc [3]: 10 mm | zone of inhibition at 25 µg/disc [4]: 14 mm | zone of inhibition at 25 µg/disc [5]: 16 mm | zone of inhibition at 25 µg/disc [6]: 13 mm | zone of inhibition at 25 µg/disc [7]: 12 mm | zone of inhibition at 25 µg/disc [8]: 15 mm | zone of inhibition at 25 µg/disc [9]: 18 mm | zone of inhibition at 25 µg/disc [10]: 12 mm | zone of inhibition at 25 µg/disc [12]: 9 mm

Cc1cc2c(cc1Cn1nnc3ccccc31)OCO2
zone of inhibition at 25 µg/disc [3]: 19 mm | zone of inhibition at 25 µg/disc [4]: 22 mm | zone of inhibition at 25 µg/disc [5]: 20 mm | zone of inhibition at 25 µg/disc [6]: 18 mm | zone of inhibition at 25 µg/disc [7]: 18 mm | zone of inhibition at 25 µg/disc [8]: 20 mm | zone of inhibition at 25 µg/disc [9]: 22 mm | zone of inhibition at 25 µg/disc [10]: 18 mm | zone of inhibition at 25 µg/disc [11]: 19 mm | zone of inhibition at 25 µg/disc [12]: 16 mm

O=[N+]([O-])c1ccc(Cn2nnc3ccccc32)cc1
zone of inhibition at 25 µg/disc [3]: 7 mm | zone of inhibition at 25 µg/disc [4]: 9 mm | zone of inhibition at 25 µg/disc [5]: 11 mm | zone of inhibition at 25 µg/disc [6]: 8 mm | zone of inhibition at 25 µg/disc [7]: 6 mm | zone of inhibition at 25 µg/disc [8]: 7 mm | zone of inhibition at 25 µg/disc [9]: 8 mm | zone of inhibition at 25 µg/disc [10]: 4 mm | zone of inhibition at 25 µg/disc [12]: 5 mm

CN[C@@H]1[C@H](O[C@H]2[C@H](O[C@H]3[C@H](O)[C@@H](O)[C@H](N=C(N)N)[C@@H](O)[C@@H]3N=C(N)N)O[C@@H](C)[C@]2(O)C=O)O[C@@H](CO)[C@H](O)[C@H]1O [STREPTOMYCIN SULFATE]
zone of inhibition at 10 µg/disc [13]: 12 mm | zone of inhibition at 10 µg/disc [14]: 14 mm | zone of inhibition at 10 µg/disc [15]: 18 mm

CCCCn1nnc2ccccc21
zone of inhibition at 25 µg/disc [3]: 11 mm | zone of inhibition at 25 µg/disc [4]: 14 mm | zone of inhibition at 25 µg/disc [5]: 15 mm | zone of inhibition at 25 µg/disc [6]: 12 mm | zone of inhibition at 25 µg/disc [7]: 13 mm | zone of inhibition at 25 µg/disc [8]: 14 mm | zone of inhibition at 25 µg/disc [9]: 19 mm | zone of inhibition at 25 µg/disc [10]: 12 mm | zone of inhibition at 25 µg/disc [11]: 12 mm | zone of inhibition at 25 µg/disc [12]: 8 mm

O=C(Cn1nnc2ccccc21)c1ccc(Cl)cc1
zone of inhibition at 25 µg/disc [3]: 5 mm | zone of inhibition at 25 µg/disc [4]: 6 mm | zone of inhibition at 25 µg/disc [5]: 2 mm | zone of inhibition at 25 µg/disc [6]: 3 mm | zone of inhibition at 25 µg/disc [7]: 6 mm | zone of inhibition at 25 µg/disc [8]: 5 mm | zone of inhibition at 25 µg/disc [9]: 3 mm | zone of inhibition at 25 µg/disc [10]: 4 mm | zone of inhibition at 25 µg/disc [11]: 2 mm | zone of inhibition at 25 µg/disc [12]: 4 mm

NYSTATIN
inhibition zone (IZ) [16]: 10 mm | inhibition zone (IZ) [17]: 14 mm | inhibition zone (IZ) [18]: 16 mm | inhibition zone (IZ) [19]: 12 mm | inhibition zone (IZ) [20]: 8 mm

N#Cc1ccccc1-c1ccc(Cn2nnc3ccccc32)cc1
zone of inhibition at 25 µg/disc [3]: 17 mm | zone of inhibition at 25 µg/disc [4]: 20 mm | zone of inhibition at 25 µg/disc [5]: 18 mm | zone of inhibition at 25 µg/disc [6]: 17 mm | zone of inhibition at 25 µg/disc [7]: 16 mm | zone of inhibition at 25 µg/disc [8]: 18 mm | zone of inhibition at 25 µg/disc [9]: 21 mm | zone of inhibition at 25 µg/disc [10]: 16 mm | zone of inhibition at 25 µg/disc [11]: 15 mm | zone of inhibition at 25 µg/disc [12]: 14 mm
